Measurements published in ChEMBL document CHEMBL1156837, “Synthesis and the biological evaluation of arylnaphthalene lignans as anti-hepatitis B virus agents” (Bioorg Med Chem, 2010).
Activity calls are given as the source filed them. The calls are words filed in the database; no cut-off is given here.

Columns and labels:
[1] = Cytotoxicity against human HepA2 cells after 48 hrs by MTT assay; assay type: cell-based
Summary of the method: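 HepA2 cells seeded in 96-well plates in DMEM and treated with various concentrations of compound for 2 days; cell number measured by MTT; CC50 taken as concentration giving cell growth at 50% of untreated cells.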

Hepatitis B virus [2] = experiment: Antiviral activity against Hepatitis B virus in human HepA2 cells assessed as reduction of HBsAg secretion after 48 hrs by enzyme immunoassay; assay type: functional, organism-based
Summary of the method: (§1)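 HepA2 cells (HepG2 carrying tandem-repeat full-length HBV DNA) seeded at 8 × 10⁴ cells/well in DMEM with 10% fetal calf serum, attached overnight, washed twice with PBS pH 7.0, then exposed to various concentrations in serum-free DMEM for 48 h. Secreted HBsAg and HBeAg in medium measured by enzyme immunoassay; EC50 as concentration giving 50% of untreated level; mean ± SD, n = 3.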

Hepatitis B virus [3] = experiment: Suppression of enhancer 1 promoter activity of Hepatitis B virus in human HepA2 cells at 3 uM by luciferase reporter gene assay; assay type: functional, organism-based
Summary of the method: (§2)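 HepA2 cells transfected by lipofectamine 2000 with HBV S1P, S2P, core, X or enhancer I/X promoter–luciferase constructs plus β-gal vector, then held in serum-free DMEM with compound (0.9 or 3.0 µM) for 48 h. Lysate luciferase normalized to protein (Bradford) and β-gal, untreated set to one; mean ± SEM, at least three independent experiments.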

Hepatitis B virus [4] = experiment: Suppression of large viral surface antigen promoter activity of Hepatitis B virus in human HepA2 cells at 3 uM by luciferase reporter gene assay; assay type: functional, organism-based; summary of the method: as §2
Hepatitis B virus [5] = experiment: Suppression of viral core protein promoter activity of Hepatitis B virus in human HepA2 cells at 3 uM by luciferase reporter gene assay; assay type: functional, organism-based; summary of the method: as §2
Hepatitis B virus [6] = experiment: Antiviral activity against Hepatitis B virus ayw in human M33 cells containing Lamivudine resistant HBV genome with DNA polymerase L515M/M539V mutation genome cells assessed as reduction of viral DNA level after 6 days by RT-PCR; assay type: functional, organism-based
Summary of the method: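 M33 cells (HepG2 carrying HBV with the L515M/M539V polymerase double mutation) were maintained in DMEM with 10% FCS at 37 °C under 5% CO₂. Cells were seeded at 5 × 10⁶ per 100 mm dish and treated with graded drug concentrations in serum-free DMEM. Viral DNA was extracted from the medium and quantified by real-time PCR against an HBV plasmid standard curve (10³–10⁷ copies), reported as mean, SD, n = 3.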

Hepatitis B virus [7] = experiment: Suppression of viral X protein promoter activity of Hepatitis B virus in human HepA2 cells at 3 uM by luciferase reporter gene assay; assay type: functional, organism-based; summary of the method: as §2
Hepatitis B virus [8] = experiment: Suppression of major viral surface promoter activity of Hepatitis B virus in human HepA2 cells at 3 uM by luciferase reporter gene assay; assay type: functional, organism-based; summary of the method: as §2
Hepatitis B virus [9] = experiment: Antiviral activity against Hepatitis B virus ayw in human 1.3ES2 cells stably transfected with 1.3 fold wild type HBV ayw strain genome cells assessed as reduction of major HbsAg mRNA level after 2 days by Northern blot; assay type: functional, organism-based
Summary of the method: (§3)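 1.3ES2 cells (HepG2 with 1.3 copies of HBV genome integrated) grown in DMEM with 10% fetal calf serum to confluence in 100 mm dishes, then switched to serum-free DMEM with compound (0, 1.5, 3.0, 9.0 µM) for 48 h. Total RNA Northern-hybridized with HBV DNA probe; 3.5-kb and 2.4/2.1-kb transcripts read, GAPDH mRNA as internal marker; representative of three independent experiments.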

Hepatitis B virus [10] = experiment: Antiviral activity against Hepatitis B virus ayw in human 1.3ES2 cells stably transfected with 1.3 fold wild type HBV ayw strain genome cells assessed as reduction of viral pregenomic RNA level after 2 days by Northern blot; assay type: functional, organism-based; summary of the method: as §3
Hepatitis B virus [11] = experiment: Antiviral activity against Hepatitis B virus ayw in human 1.3ES2 cells stably transfected with 1.3 fold wild type HBV ayw strain genome cells assessed as reduction of viral DNA level after 6 days by RT-PCR; assay type: functional, organism-based
[12] = Cytotoxicity against human HepA2 cells assessed as effect on cell proliferation after 48 hrs by WST1 dye reduction assay; assay type: cell-based; conditions: hepa2, 48 h
Summary of the method: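 HepA2 cells treated alongside the antigen assay in serum-free DMEM for 48 h after PBS wash; WST-1 added for 0.5 h and formazan formation used to estimate viable cells per well; mean ± SD, n = 3.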

Hepatitis B virus [13] = experiment: Antiviral activity against Hepatitis B virus ayw in human 1.3ES2 cells stably transfected with 1.3 fold wild type HBV ayw strain genome cells assessed as reduction of viral core protein level after 2 days by Western blot; assay type: functional, organism-based
Summary of the method: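 1.3ES2 cells in 100 mm dishes treated with compound (0, 1.5, 3.0, 9.0 µM) in serum-free DMEM for 48 h; total cell lysates resolved by SDS-PAGE and immunoblotted with mouse anti-HBV core antibody.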

Hepatitis B virus [14] = experiment: Antiviral activity against Hepatitis B virus in human HepA2 cells assessed as reduction of HBeAg secretion after 48 hrs by ELISA; assay type: functional, organism-based; conditions: HepA2, 48 h; summary of the method: as §1
Hepatitis B virus [15] = experiment: Antiviral activity against Hepatitis B virus ayw in human 1.3ES2 cells stably transfected with 1.3 fold wild type HBV ayw strain genome cells assessed as reduction of large HbsAg mRNA level after 2 days by Northern blot; assay type: functional, organism-based; summary of the method: as §3
Hepatitis B virus [16] = experiment: Antiviral activity against Hepatitis B virus ayw in human 1.3ES2 cells stably transfected with 1.3 fold wild type HBV ayw strain genome cells assessed as reduction of HbeAg mRNA level after 2 days by Northern blot; assay type: functional, organism-based; summary of the method: as §3
Hepatitis B virus [17] = experiment: Antiviral activity against Hepatitis B virus in human HepA2 cells assessed as reduction of HBsAg secretion after 48 hrs by ELISA; assay type: functional, organism-based; conditions: HepA2, 48 h; summary of the method: as §1
[18] = Hepatitis B virus, HepA2, 48 h, read-out: EC50

Structure (SMILES) | EC50 (Hepatitis B virus [2]; [18]) [µM] | CC50 at 48 h [1] [µM] | also measured
N#Cc1cc2c(c3c(-c4ccc5c(c4)OCO5)c4c(cc13)C(=O)OC4)OCO2 | > 12.5 | > 12.5 | 
BrCc1cc2ccc3c(c2c(-c2ccc4c(c2)OCO4)c1CBr)OCO3 |  |  | EC50 (Hepatitis B virus [2]; hepa2): Not Active
O=C1OCc2c1cc1c(Br)cc3c(c1c2-c1ccc2c(c1)OCO2)OCO3 | > 12.5 | 6.33 | 
O=C1OCc2c1cc1ccc3c(c1c2-c1ccc(OC(F)(F)F)cc1)OCO3 | > 12.5 | > 12.5 | 
CC(=O)OCCN1C(=O)c2cc3ccc4c(c3c(-c3ccc5c(c3)OCO5)c2C1=O)OCO4 | > 12.5 | > 12.5 | inhibition (Hepatitis B virus [3]): inactive; inhibition (Hepatitis B virus [4]): inactive; inhibition (Hepatitis B virus [5]): inactive; inhibition (Hepatitis B virus [6]): inactive; inhibition (Hepatitis B virus [7]): inactive; inhibition (Hepatitis B virus [8]): inactive; inhibition (Hepatitis B virus [9]): inactive; inhibition (Hepatitis B virus [10]): inactive; inhibition (Hepatitis B virus [11]): inactive
COC(=O)c1c(C(=O)OC)c(-c2ccc3c(c2)OCO3)c2c3c(ccc2c1O)OCO3 | > 12.5 | 7.04 | 
Nc1ccn([C@@H]2CS[C@H](CO)O2)c(=O)n1 |  |  | inhibition (Hepatitis B virus [6]): inactive; inhibition (Hepatitis B virus [11]): Active
O=C1OCc2c1cc1c(Br)cc3c(c1c2-c1cc2c(cc1Br)OCO2)OCO3 | > 12.5 | > 12.5 | 
COc1ccc(-c2c3c(cc4ccc5c(c24)OCO5)C(=O)OC3)cc1O | 0.14 | 10.1 | inhibition (Hepatitis B virus [3]): Active; inhibition (Hepatitis B virus [4]): Active; inhibition (Hepatitis B virus [5]): Active; Activity [12]: Non-toxic; inhibition (Hepatitis B virus [6]): Dose-dependent effect; inhibition (Hepatitis B virus [13]): Dose-dependent effect; EC50 (Hepatitis B virus [14]): 140 nM; inhibition (Hepatitis B virus [7]): inactive; inhibition (Hepatitis B virus [15]): Dose-dependent effect; inhibition (Hepatitis B virus [16]): Dose-dependent effect; inhibition (Hepatitis B virus [8]): Active; inhibition (Hepatitis B virus [11]): Dose-dependent effect; EC50 (Hepatitis B virus [17]): 60 nM
COc1cc(-c2c3c(cc4ccc5c(c24)OCO5)COC3=O)ccc1OCc1ccccc1 |  |  | EC50 (Hepatitis B virus [2]; hepa2): Not Active
COC(=O)c1c(C(=O)OC)c(-c2ccc3c(c2)OCO3)c2c3c(ccc2c1OC)OCO3 | > 12.5 | 8.93 | 
COc1ccc(-c2c3c(cc4ccc5c(c24)OCO5)C(=O)OC3)cc1OCc1ccccc1 | > 12.5 | > 12.5 | 
COC(=O)c1c(C(=O)O)c(O)c2ccc3c(c2c1-c1ccc2c(c1)OCO2)OCO3 | > 12.5 | 7.01 | 
O=C1OC(=O)c2c1cc1ccc3c(c1c2-c1ccc(OC(F)(F)F)cc1)OCO3 |  |  | EC50 (Hepatitis B virus [2]; hepa2): Not Active
COc1ccc(-c2c3c(cc4ccc5c(c24)OCO5)C(=O)OC3=O)cc1OC |  |  | EC50 (Hepatitis B virus [2]; hepa2): Not Active
COc1ccc(-c2c3c(cc4ccc5c(c24)OCO5)C(=O)OC3=O)cc1OCc1ccccc1 | > 12.5 | > 12.5 | 
O=C1OCc2c1cc1ccc3c(c1c2-c1ccc(OCc2ccccc2)c(OCc2ccccc2)c1)OCO3 | > 12.5 | > 12.5 | 
O=C1C=Cc2cc3c(c(-c4ccc5c(c4)OCO5)c2C1=O)COC3=O | > 12.5 | 7.49 | 
CCOC(=O)c1cc2ccc3c(c2c(-c2ccc4c(c2)OCO4)c1C(=O)OCC)OCO3 | > 12.5 | > 12.5 | 

Second part, led by results:

EC50 (Hepatitis B virus [2]; [18]) [µM] | Structure (SMILES) | CC50 at 48 h [1] [µM] | also measured
> 12.5 | O=C1OC(=O)c2c1cc1ccc3c(c1c2-c1ccc(OCc2ccccc2)c(OCc2ccccc2)c1)OCO3 | > 12.5 | 
> 12.5 | N#Cc1cc2c(c3c(-c4cc5c(cc4Br)OCO5)c4c(cc13)C(=O)OC4)OCO2 | > 12.5 | 
> 12.5 | O=C1OC(=O)c2c1cc1ccc3c(c1c2-c1ccc2c(c1)OCO2)OCO3 | 11.8 | 
2.39 | O=Cc1cc2ccc3c(c2c(-c2ccc4c(c2)OCO4)c1C=O)OCO3 | 5.31 | 
> 12.5 | O=C1c2cc3ccc4c(c3c(-c3ccc5c(c3)OCO5)c2C(=O)N1CCO)OCO4 | > 12.5 | 
> 12.5 | O=C1OCc2cc3ccc4c(c3c(-c3ccc(OCc5ccccc5)c(OCc5ccccc5)c3)c21)OCO4 | > 12.5 | 
2.18 | O=C1OCc2cc3ccc4c(c3c(-c3ccc5c(c3)OCO5)c21)OCO4 | > 12.5 | 
> 12.5 | CC(=O)OCc1cc2ccc3c(c2c(-c2ccc4c(c2)OCO4)c1C=O)OCO3 | 4.69 | 
1.89 | COc1cc(-c2c3c(cc4ccc5c(c24)OCO5)C(=O)OC3)ccc1O | > 12.5 | 
3.06 | O=C1OCc2c1cc1ccc3c(c1c2-c1ccc(O)c(O)c1)OCO3 | 7.01 | 
7.64 | COc1ccc(-c2c3c(cc4ccc5c(c24)OCO5)C(=O)OC3)cc1OC | 5.86 | 
> 12.5 | COC(=O)c1c(C(=O)O)c(OC)c2ccc3c(c2c1-c1ccc2c(c1)OCO2)OCO3 | 7.87 | 
> 12.5 | COc1cc(-c2c3c(cc4ccc5c(c24)OCO5)C(=O)OC3)ccc1OCc1ccccc1 | > 12.5 | 
> 12.5 | COc1ccc(-c2c3c(cc4ccc5c(c24)OCO5)COC3=O)cc1OCc1ccccc1 | > 12.5 | 
> 12.5 | COc1cc(-c2c3c(cc4ccc5c(c24)OCO5)C(=O)OC3=O)ccc1OCc1ccccc1 | 11.7 | 
0.42 | CC(=O)OCc1cc2ccc3c(c2c(-c2ccc4c(c2)OCO4)c1CO)OCO3 | > 12.5 | 
0.89 | O=C(O)c1cc2ccc3c(c2c(-c2ccc4c(c2)OCO4)c1CO)OCO3 | > 12.5 | 
1.41 | OCc1cc2ccc3c(c2c(-c2ccc4c(c2)OCO4)c1CO)OCO3 | > 12.5 | 
1.22 | CC(=O)OCc1cc2ccc3c(c2c(-c2ccc4c(c2)OCO4)c1COC(C)=O)OCO3 | 6.91 | 
0.16 | O=C1OCc2c1cc1ccc3c(c1c2-c1ccc2c(c1)OCO2)OCO3 [HELIOXANTHIN] | 11.3 | 
